This assay deals with Metabotropic glutamate receptor 5 (Homo sapiens, UniProt P41594). Kind of assay: Displacement of [3H]M-MPEP from mGluR5 (unknown origin) at 1 uM measured after 60 mins relative to control. An outline of the steps: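 Rat cerebrocortical membranes or membranes from A18 cells expressing human mGlu5a, incubated with [³H]M-MPEP and test compound at 1 µM in 50 mM Tris pH 7.6 with 2 mM MgCl₂ and 2 mM CaCl₂, 60 min at 25°C. Non-specific binding was taken with […]. Result is % displacement, run in duplicate or triplicate.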
Chain of Metabotropic glutamate receptor 5 (P41594 21-1212 limits assumed): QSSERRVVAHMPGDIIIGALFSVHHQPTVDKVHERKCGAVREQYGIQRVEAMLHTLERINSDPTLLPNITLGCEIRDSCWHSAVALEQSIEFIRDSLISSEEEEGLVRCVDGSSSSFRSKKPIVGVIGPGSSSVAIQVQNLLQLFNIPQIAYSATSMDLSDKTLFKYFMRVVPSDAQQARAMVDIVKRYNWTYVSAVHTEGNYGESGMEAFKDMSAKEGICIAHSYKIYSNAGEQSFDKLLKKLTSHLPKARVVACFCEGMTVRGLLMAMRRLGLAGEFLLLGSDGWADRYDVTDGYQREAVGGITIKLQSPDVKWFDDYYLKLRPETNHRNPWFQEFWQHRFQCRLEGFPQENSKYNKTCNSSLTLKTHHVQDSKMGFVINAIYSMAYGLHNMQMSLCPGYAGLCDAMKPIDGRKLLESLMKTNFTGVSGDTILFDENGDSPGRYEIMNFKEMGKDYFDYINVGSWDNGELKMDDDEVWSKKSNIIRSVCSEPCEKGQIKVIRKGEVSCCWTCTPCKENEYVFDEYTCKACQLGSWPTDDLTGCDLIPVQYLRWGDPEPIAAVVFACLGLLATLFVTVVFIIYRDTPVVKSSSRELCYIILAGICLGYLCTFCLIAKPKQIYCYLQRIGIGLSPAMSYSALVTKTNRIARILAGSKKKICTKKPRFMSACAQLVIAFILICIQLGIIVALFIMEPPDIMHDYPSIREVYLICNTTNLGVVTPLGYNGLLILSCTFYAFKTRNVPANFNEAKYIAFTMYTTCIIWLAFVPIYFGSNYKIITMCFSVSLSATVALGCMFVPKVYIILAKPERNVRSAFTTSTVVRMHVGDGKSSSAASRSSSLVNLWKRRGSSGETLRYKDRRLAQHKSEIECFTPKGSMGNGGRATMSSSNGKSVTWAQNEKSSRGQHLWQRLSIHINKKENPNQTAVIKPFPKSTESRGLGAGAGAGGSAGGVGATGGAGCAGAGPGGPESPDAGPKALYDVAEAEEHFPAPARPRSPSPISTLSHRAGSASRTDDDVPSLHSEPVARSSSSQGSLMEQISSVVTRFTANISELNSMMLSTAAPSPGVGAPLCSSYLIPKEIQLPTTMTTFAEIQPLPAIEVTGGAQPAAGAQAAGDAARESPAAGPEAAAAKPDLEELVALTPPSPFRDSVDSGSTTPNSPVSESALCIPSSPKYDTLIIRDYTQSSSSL
On the technique in general: Loss of bound radioactivity is the signal in a displacement assay; it reports binding, not function.
A word on the inhibition: it is the drop in the measured response relative to a control, in per cent. In the case of `NS(=O)(=O)N1CCN(c2c(S(=O)(=O)c3cccc(F)c3)cnc3cc(F)ccc23)CC1`, the inhibition was determined as 1.9%.
For `COc1cccc(S(=O)(=O)c2cnc3ccc(C)cc3c2N2CCC(C)CC2)c1`, the inhibition turned out to be 96%.
For `COc1ccc2ncc(S(=O)(=O)c3ccc(OC)c(OC)c3)c(N3CCC(C)CC3)c2c1`, the inhibition was -3%.
For `CC1CCN(c2c(S(=O)(=O)c3cccc(F)c3)cnc3ccc(Cl)cc23)CC1`, the inhibition worked out at 58%.
The result for `O=S(=O)(c1ccc(F)c(Cl)c1)c1cnc2c(F)cccc2c1N1CCOCC1` reads 83%; that for `O=S(=O)(c1cc(F)cc(F)c1)c1cnc2ccc(Cl)cc2c1N1CCOCC1`, 7%; that for `O=S(=O)(c1ccc(F)cc1)c1cnc2c(F)cccc2c1N1CCOCC1`, 34%.
The result for `O=S(=O)(c1cc(Cl)cc(Cl)c1)c1cnc2ccc(F)cc2c1N1CCOCC1` reads 17%.
The value for `CC1CCN(c2c(S(=O)(=O)c3cc(Cl)cc(Cl)c3)cnc3cc(F)ccc23)CC1` was 87%.
Consider `COc1ccc2ncc(S(=O)(=O)c3cccc(Cl)c3)c(N3CCOCC3)c2c1`, for which the inhibition was 12%.
The value for `COc1ccc(S(=O)(=O)c2cnc3cc(F)ccc3c2N2CCOCC2)cc1` was 23%.
The value for `O=S(=O)(c1cccc(F)c1)c1cnc2ccc(Cl)cc2c1N1CCOCC1` was 0%; that for `Cc1ccc(S(=O)(=O)c2cnc3ccc(C)cc3c2N2CCC(C)CC2)cc1` was 82%.
On to `CC1CCN(c2c(S(=O)(=O)c3ccc(C#N)cc3)cnc3ccc(Cl)cc23)CC1`, for which the inhibition is 31%.
The result for `Cc1ccc2ncc(S(=O)(=O)c3ccc(F)c(Cl)c3)c(N3CCC(C)CC3)c2c1` reads 93%; that for `COc1ccc2ncc(S(=O)(=O)c3ccc(OC)c(OC)c3)c(N3CCOCC3)c2c1`, 1%.
The value for `O=S(=O)(c1cccc(F)c1)c1cnc2cc(F)ccc2c1N1CCOCC1` was 4 to 4.1%.
The value for `N#Cc1cccc(S(=O)(=O)c2cnc3cc(Cl)ccc3c2N2CCOCC2)c1` was 73%; that for `Cc1ccc2ncc(S(=O)(=O)c3ccc(F)cc3)c(N3CCOCC3)c2c1` was 18%.
Take `COc1ccc(S(=O)(=O)c2cnc3ccc(C)cc3c2N2CCOCC2)cc1Cl`: the inhibition worked out at 58%.
The result for `COc1ccc2ncc(S(=O)(=O)c3ccc(Cl)c(Cl)c3)c(N3CCOCC3)c2c1` reads 29%.
The value for `Cc1ccc(S(=O)(=O)c2cnc3ccc(Cl)cc3c2N2CCOCC2)cc1Cl` was 53%; that for `Cc1ccc(S(=O)(=O)c2cnc3ccc(Cl)cc3c2N2CCOCC2)cc1F` was 23%.
Turning to `Cc1ccc(S(=O)(=O)c2cnc3cc(Cl)ccc3c2N2CCC(C)CC2)cc1`, the inhibition stood at 94%.
Take `COc1ccc(S(=O)(=O)c2cnc3ccc(F)cc3c2N2CCOCC2)cc1OC`: the inhibition is -5%.
In the case of `O=S(=O)(c1ccccc1)c1cnc2ccc(F)cc2c1N1CCOCC1`, the inhibition was found to be 81%.
As for `Cc1ccc(S(=O)(=O)c2cnc3cc(F)ccc3c2N2CCC(C)CC2)cc1`, the inhibition was found to be 88%.
Regarding `O=S(=O)(c1cc(F)cc(F)c1)c1cnc2ccc(F)cc2c1N1CCOCC1`, the inhibition worked out at 3%.
In the case of `N#Cc1ccc(S(=O)(=O)c2cnc3ccc(F)cc3c2N2CCOCC2)cc1`, the inhibition is -3%.
With `O=S(=O)(c1ccc(Cl)c(Cl)c1)c1cnc2ccc(Cl)cc2c1N1CCOCC1`, the inhibition worked out at 63%.
The result for `N#Cc1ccc(S(=O)(=O)c2cnc3ccc(Cl)cc3c2N2CCOCC2)cc1` reads 4%.
Consider `N#Cc1cccc(S(=O)(=O)c2cnc3ccc(Cl)cc3c2N2CCOCC2)c1`, for which the inhibition was determined as 20%.
The value for `Cc1ccc2ncc(S(=O)(=O)c3cc(F)cc(F)c3)c(N3CCOCC3)c2c1` was 34%; that for `O=S(=O)(c1cc(Cl)cc(Cl)c1)c1cnc2c(F)cccc2c1N1CCOCC1` was 77%.
As for `COc1ccc(S(=O)(=O)c2cnc3ccc(Cl)cc3c2N2CCOCC2)cc1OC`, the inhibition is -2%.
The value for `CC1CCN(c2c(S(=O)(=O)c3cccc(C#N)c3)cnc3ccc(F)cc23)CC1` was 93%.
Consider `Cc1ccc2ncc(S(=O)(=O)c3cccc(C#N)c3)c(N3CCC(C)CC3)c2c1`, for which the inhibition is 52%.
Regarding `COc1ccc2ncc(S(=O)(=O)c3ccc(C)c(F)c3)c(N3CCOCC3)c2c1`, the inhibition worked out at 4%.
The result for `O=S(=O)(c1ccccc1)c1cnc2ccc(Cl)cc2c1N1CCOCC1` reads 18%; that for `COc1ccc(S(=O)(=O)c2cnc3ccc(C)cc3c2N2CCOCC2)cc1`, 26%.
On to `COc1cccc(S(=O)(=O)c2cnc3cc(F)ccc3c2N2CCOCC2)c1`, for which the inhibition is 72%.
The value for `CCOC(=O)C1CCN(c2c(S(=O)(=O)c3ccccc3)cnc3ccccc23)CC1` was 33%; that for `N#Cc1ccc(S(=O)(=O)c2cnc3c(F)cccc3c2N2CCOCC2)cc1` was 6%.
Consider `O=S(=O)(c1cccc(Cl)c1)c1cnc2cc(Cl)ccc2c1N1CCOCC1`, for which the inhibition is 81%.
As to `Cc1ccc(S(=O)(=O)c2cnc3cc(F)ccc3c2N2CCC(C)CC2)cc1C`, the inhibition stood at 90%.
Consider `Cc1ccc2ncc(S(=O)(=O)c3ccccc3)c(N3CCC(C)CC3)c2c1`, for which the inhibition came out at 67%.
For the molecule `O=S(=O)(c1cc(Cl)cc(Cl)c1)c1cnc2cc(F)ccc2c1N1CCOCC1`, the inhibition was 74%.
The value for `Cc1ccc(S(=O)(=O)c2cnc3cc(Cl)ccc3c2N2CCOCC2)cc1Cl` was 87%; that for `COc1ccc2ncc(S(=O)(=O)c3ccc(F)cc3)c(N3CCC(C)CC3)c2c1` was 27%; that for `CC1CCN(c2c(S(=O)(=O)c3ccc(Cl)cc3)cnc3c(F)cccc23)CC1` was 85%.
With `Cc1ccc(S(=O)(=O)c2cnc3ccc(Cl)cc3c2N2CCC(C)CC2)cc1Cl`, the inhibition was determined as 81%.
The result for `CC1CCN(c2c(S(=O)(=O)c3cccc(C#N)c3)cnc3cc(F)ccc23)CC1` reads 92 to 92.4%; that for `O=S(=O)(c1cccc(F)c1)c1cnc2ccc(F)cc2c1N1CCOCC1`, 0%; that for `CC1CCN(c2c(S(=O)(=O)c3cccc(F)c3)cnc3cc(Cl)ccc23)CC1`, 5.6 to 96%.
Take `Cc1ccc(S(=O)(=O)c2cnc3cc(Cl)ccc3c2N2CCC(C)CC2)cc1C`: the inhibition was found to be 86%.
For `Cc1cc(C)cc(S(=O)(=O)c2cnc3cc(F)ccc3c2N2CCC(C)CC2)c1`, the inhibition came to 80%.
The value for `COc1ccc2ncc(S(=O)(=O)c3cccc(F)c3)c(N3CCOCC3)c2c1` was -3%.
The value for `CC1CCN(c2c(S(=O)(=O)c3cccc(C#N)c3)cnc3cc(Cl)ccc23)CC1` was 94%; that for `Cc1ccc(S(=O)(=O)c2cnc3cc(Cl)ccc3c2N2CCC(C)CC2)cc1Cl` was 89%.
The result for `COc1ccc(S(=O)(=O)c2cnc3c(F)cccc3c2N2CCC(C)CC2)cc1` reads 67%.
`O=S(=O)(c1cc(F)cc(F)c1)c1cnc2cc(F)ccc2c1N1CCSCC1`: the inhibition came out at 78.4%.
The result for `COc1ccc2ncc(S(=O)(=O)c3cccc(Cl)c3)c(N3CCC(C)CC3)c2c1` reads -3%.
The value for `CC1CCN(c2c(S(=O)(=O)c3ccc(F)c(F)c3)cnc3ccc(F)cc23)CC1` was 82%.
The value for `CC1CCN(c2c(S(=O)(=O)c3cccc(Cl)c3)cnc3cc(Cl)ccc23)CC1` was 92%.

For the origin of these results see ChEMBL document CHEMBL4052615, “Discovery of 4-amino-3-arylsulfoquinolines, a novel non-acetylenic chemotype of metabotropic glutamate 5 (mGlu5) receptor negative allosteric modulators” (Eur J Med Chem, 2017).
